Results on two molecules are retold here after paper PMC3747594 (ACS Chemical Biology, 2013).

Changes are numbered by the printed parent chain. Several values for one entry are separate records, joined by “and”; a condition that tells them apart may be missing. Equal entries are not always repeated.

The test system of experiment [1] is K2P2.1 (TREK-1). The following applies: at 1.6 mM; cited from earlier work.
The next experiment addresses K2P9.1 (TASK-3) (Mus musculus, UniProt Q3LS21). Kind of experiment: Two-electrode voltage clamp in Xenopus oocytes, K2P9.1. It is filed as cell-based, Murine. In outline:
(§1)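 Murine channel cDNAs in pGEMHE/pMO were expressed in Xenopus oocytes and recorded by two-electrode voltage clamp. Bath contained 2 mM [K+]o at pH 7.4. Currents were elicited by a −150 to 50 mV ramp from a −80 mV holding potential. Responses were normalized to basal channel activity and fit with a modified Hill equation (EC50, Imax/Imin, Hill coefficient H). Values are mean ± SD or SEM from ≥2 independent experiments.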
A general note: Two-electrode voltage clamp is typically applied to oocytes expressing channels or transporters.

Another experiment addresses T1, K2P2.1 (TREK-1) G137I (Mus musculus, UniProt P97438, G152I).
T1 sequence (P97438 1-411 isoform P97438-2 G137I): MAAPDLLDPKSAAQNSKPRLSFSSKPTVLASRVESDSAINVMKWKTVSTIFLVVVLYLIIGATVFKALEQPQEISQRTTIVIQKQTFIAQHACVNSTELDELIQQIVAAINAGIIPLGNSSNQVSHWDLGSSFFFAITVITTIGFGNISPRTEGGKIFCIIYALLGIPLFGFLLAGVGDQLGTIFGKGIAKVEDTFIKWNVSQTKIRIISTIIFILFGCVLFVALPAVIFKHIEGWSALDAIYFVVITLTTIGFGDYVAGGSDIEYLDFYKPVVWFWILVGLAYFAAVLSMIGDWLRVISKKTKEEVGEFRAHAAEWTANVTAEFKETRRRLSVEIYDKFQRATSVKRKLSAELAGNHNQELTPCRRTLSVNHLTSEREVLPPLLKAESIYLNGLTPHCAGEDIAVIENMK
Put plainly: Two-electrode voltage clamp in Xenopus oocytes, G137I mutant. It is filed as cell-based, Murine.

Another experiment has as its target T2, K2P10.1 (TREK-2) (Mus musculus, UniProt Q8BUW1).
T2 sequence (Q8BUW1 1-535): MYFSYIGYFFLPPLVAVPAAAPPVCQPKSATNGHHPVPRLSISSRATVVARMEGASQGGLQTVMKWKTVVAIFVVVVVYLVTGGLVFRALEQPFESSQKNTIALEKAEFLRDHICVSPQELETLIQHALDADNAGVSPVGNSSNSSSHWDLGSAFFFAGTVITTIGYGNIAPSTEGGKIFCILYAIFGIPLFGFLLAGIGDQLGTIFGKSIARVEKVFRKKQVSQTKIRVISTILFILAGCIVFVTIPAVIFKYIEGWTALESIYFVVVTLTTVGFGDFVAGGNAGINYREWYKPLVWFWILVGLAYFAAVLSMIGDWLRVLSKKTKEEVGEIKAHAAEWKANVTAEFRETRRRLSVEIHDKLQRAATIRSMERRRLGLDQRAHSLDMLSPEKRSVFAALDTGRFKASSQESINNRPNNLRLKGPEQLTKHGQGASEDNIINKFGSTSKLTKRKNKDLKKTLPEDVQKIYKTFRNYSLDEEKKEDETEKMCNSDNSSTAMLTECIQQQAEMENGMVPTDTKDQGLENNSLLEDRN
Put plainly: Two-electrode voltage clamp in Xenopus oocytes, K2P10.1. The experiment is classed as cell-based, Murine. In outline: as §1

The target of experiment [2] is T3, K2P2.1 (TREK-1) (Mus musculus, UniProt P97438).
T3 sequence (P97438 1-411 isoform P97438-2): T1 sequence (P97438 1-411 isoform P97438-2 G137I) with I137G
Put plainly: Two-electrode voltage clamp in Xenopus oocytes, K2P2.1. The experiment is classed as cell-based, Murine.

For a further experiment, the target named is T4, K2P2.1 (TREK-1)-3G (Mus musculus, UniProt P97438).
T4 sequence (P97438 16-426): T1 sequence (P97438 1-411 isoform P97438-2 G137I) with M1V, I137G
Put plainly: Two-electrode voltage clamp in Xenopus oocytes, 3G mutant. The experiment is classed as cell-based, Murine.

The target of another experiment is T5, K2P2.1 (TREK-1) W275S (Mus musculus, UniProt P97438, W290S).
T5 sequence (P97438 1-411 isoform P97438-2 W275S): T1 sequence (P97438 1-411 isoform P97438-2 G137I) with I137G, W275S
Kind of experiment: Two-electrode voltage clamp in Xenopus oocytes, W275S mutant. It is filed as cell-based, Murine. In outline: as §1

For a further experiment, the target named is T6, K2P4.1 (TRAAK) (Mus musculus, UniProt O88454).
T6 sequence (O88454 1-398): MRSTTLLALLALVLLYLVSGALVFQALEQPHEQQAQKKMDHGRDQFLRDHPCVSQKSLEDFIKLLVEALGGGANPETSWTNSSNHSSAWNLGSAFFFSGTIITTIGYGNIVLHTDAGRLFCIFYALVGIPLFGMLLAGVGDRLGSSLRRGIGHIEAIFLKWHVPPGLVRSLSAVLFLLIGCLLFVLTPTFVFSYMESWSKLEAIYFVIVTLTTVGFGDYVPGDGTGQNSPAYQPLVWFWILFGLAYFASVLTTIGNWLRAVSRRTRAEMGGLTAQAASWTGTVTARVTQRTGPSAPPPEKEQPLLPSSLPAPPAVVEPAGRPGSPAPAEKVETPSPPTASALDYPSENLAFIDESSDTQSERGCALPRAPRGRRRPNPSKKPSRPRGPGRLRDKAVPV
Kind of experiment: Two-electrode voltage clamp in Xenopus oocytes, K2P4.1. It is filed as cell-based, Murine. In outline: as §1

The next experiment addresses Kv7.2 (KCNQ2) (Homo sapiens, UniProt O43526). Kind of experiment: Two-electrode voltage clamp in Xenopus oocytes, Kv7.2. It is filed as cell-based. The note with it: at 100 μM.
Experiment [3] addresses T3, K2P2.1 (TREK-1). Kind of experiment: Excised membrane patches. The following applies: 0 mV, 20 μM. The experiment is classed as cell-based, Murine.
A further experiment concerns the target T7, K2P18.1 (TRESK) (Mus musculus, UniProt Q6VV64).
T7 sequence (Q6VV64 1-394): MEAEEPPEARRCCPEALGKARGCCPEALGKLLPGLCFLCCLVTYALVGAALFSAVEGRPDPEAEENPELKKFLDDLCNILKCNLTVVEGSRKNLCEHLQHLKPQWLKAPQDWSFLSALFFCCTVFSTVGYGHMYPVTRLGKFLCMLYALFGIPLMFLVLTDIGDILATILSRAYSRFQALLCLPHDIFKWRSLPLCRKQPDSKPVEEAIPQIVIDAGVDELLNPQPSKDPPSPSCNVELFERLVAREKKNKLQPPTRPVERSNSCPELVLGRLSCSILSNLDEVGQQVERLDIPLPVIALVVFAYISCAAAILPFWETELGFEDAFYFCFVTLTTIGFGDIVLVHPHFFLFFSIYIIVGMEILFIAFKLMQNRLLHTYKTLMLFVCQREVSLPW
Put plainly: Two-electrode voltage clamp in Xenopus oocytes, K2P18.1. The following applies: at 100 μM compound. It is filed as cell-based, Murine. The gist of the method: as §1

For the next experiment, the target named is K2P3.1 (TASK-1) (Mus musculus, UniProt O35111). Kind of experiment: Two-electrode voltage clamp in Xenopus oocytes, K2P3.1. The following applies: at 100 μM compound. It is filed as cell-based, Murine. The gist of the method:
as §1

In experiment [4] the target is T3, K2P2.1 (TREK-1). Put plainly: Whole cell patch clamp in HEK-293T cells, K2P2.1. It is filed as cell-based, Murine.
In the next experiment the target is T8, K2P5.1 (TASK-2) (Mus musculus, UniProt F6V9U5).
T8 sequence (F6V9U5 1-502): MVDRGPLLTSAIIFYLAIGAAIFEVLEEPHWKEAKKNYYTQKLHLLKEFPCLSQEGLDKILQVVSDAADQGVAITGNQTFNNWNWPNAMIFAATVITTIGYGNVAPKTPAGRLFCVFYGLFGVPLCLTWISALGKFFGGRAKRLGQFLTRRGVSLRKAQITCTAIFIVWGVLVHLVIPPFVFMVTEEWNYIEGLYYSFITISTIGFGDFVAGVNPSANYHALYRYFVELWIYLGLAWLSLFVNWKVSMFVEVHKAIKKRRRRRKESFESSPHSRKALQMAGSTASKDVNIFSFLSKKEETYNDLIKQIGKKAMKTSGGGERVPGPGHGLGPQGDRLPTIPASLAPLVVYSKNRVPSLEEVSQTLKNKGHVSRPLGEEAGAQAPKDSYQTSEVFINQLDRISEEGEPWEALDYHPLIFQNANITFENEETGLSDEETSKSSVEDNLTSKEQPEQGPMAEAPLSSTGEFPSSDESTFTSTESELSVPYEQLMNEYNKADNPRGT
Kind of experiment: Two-electrode voltage clamp in Xenopus oocytes, K2P5.1. The experiment is classed as cell-based, Murine. The following applies: at 100 μM compound. In outline:
as §1

The mark [5] stands for this setting: whole-cell, HEK-293T, 0 mV, 20 μM.

Sequence of K2P3.1 (TASK-1) (O35111 whole entry): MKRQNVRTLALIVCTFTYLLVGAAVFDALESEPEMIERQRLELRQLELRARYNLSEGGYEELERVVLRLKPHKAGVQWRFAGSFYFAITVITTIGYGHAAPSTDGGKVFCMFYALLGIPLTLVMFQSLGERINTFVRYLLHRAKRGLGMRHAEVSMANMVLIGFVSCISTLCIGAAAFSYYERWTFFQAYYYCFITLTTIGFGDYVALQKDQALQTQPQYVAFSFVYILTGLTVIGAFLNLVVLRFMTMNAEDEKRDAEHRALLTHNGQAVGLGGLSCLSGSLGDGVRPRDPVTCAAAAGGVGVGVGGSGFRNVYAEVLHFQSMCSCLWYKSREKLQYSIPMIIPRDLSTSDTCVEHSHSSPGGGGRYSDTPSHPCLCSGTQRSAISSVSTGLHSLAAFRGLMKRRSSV
Sequence of K2P9.1 (TASK-3) (Q3LS21 whole entry): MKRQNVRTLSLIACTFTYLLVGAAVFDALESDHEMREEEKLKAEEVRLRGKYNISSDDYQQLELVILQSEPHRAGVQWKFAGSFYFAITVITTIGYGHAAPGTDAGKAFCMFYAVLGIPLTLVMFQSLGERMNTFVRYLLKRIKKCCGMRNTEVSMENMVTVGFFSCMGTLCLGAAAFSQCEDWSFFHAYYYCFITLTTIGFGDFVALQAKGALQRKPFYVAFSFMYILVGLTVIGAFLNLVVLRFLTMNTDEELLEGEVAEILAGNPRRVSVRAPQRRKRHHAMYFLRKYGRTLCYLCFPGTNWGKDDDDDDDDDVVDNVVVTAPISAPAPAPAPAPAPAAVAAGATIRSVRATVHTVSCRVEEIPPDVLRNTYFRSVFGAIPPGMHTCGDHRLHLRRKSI
Sequence of Kv7.2 (KCNQ2) (O43526 whole entry): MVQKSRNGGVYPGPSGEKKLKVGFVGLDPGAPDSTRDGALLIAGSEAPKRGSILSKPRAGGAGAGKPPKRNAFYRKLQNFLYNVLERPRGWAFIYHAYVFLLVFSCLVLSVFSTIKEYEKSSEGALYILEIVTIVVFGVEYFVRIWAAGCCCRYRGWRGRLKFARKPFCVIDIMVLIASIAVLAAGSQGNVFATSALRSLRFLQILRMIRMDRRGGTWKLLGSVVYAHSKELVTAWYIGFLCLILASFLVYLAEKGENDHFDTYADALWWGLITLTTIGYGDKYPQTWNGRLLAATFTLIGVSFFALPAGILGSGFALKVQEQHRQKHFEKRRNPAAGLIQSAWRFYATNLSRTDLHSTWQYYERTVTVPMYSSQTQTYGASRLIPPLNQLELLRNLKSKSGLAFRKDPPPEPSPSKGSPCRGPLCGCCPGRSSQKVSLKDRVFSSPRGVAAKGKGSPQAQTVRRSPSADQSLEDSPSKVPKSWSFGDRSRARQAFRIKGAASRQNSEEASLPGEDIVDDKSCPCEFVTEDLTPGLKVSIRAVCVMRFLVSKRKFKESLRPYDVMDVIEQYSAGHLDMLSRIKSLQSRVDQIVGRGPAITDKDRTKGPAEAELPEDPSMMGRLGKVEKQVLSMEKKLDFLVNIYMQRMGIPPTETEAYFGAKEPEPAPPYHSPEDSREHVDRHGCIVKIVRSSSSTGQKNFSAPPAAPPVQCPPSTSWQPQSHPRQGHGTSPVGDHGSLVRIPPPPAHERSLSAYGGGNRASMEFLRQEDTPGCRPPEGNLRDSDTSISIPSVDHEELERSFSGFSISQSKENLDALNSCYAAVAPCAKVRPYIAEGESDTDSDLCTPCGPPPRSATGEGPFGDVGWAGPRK

`ClC(Cl)Cl` [chloroform]: the “reported activation (fold)” value with K2P2.1 (TREK-1) [1] was 5.5 fold.

The EC50 is the concentration at which the effect is half-maximal. Lower therefore signals higher potency in that assay. For `CC1(C)c2cc(Cl)ccc2N(CCc2nnn[nH]2)c2ccc(Cl)cc21` [ML67-33, 2,7-dichloro-9,9-dimethyl-10-[2-(1H-tetrazol-5-yl)-ethyl]-9,10-dihydro-acridine], the Emax at K2P9.1 (TASK-3) (at 100 μM) was found to be 1.7 ± 0.3; at K2P10.1 (TREK-2) (at 100 μM), 11.4 ± 1.8; on K2P2.1 (TREK-1) [4] (HEK cells, at 100 μM) it was 11.4 ± 1.1. In addition, the “Emax (fold)” value was 2.1 ± 0.4 at 150 μM fold on K2P9.1 (TASK-3) (at 150 μM); 0.9 ± 0.1 at 150 μM fold at K2P2.1 (TREK-1) G137I (at 150 μM); 11.4 ± 1.8 fold at K2P10.1 (TREK-2); 11.1 ± 0.4 fold at K2P2.1 (TREK-1) [2] (Xenopus oocytes, at 100 μM compound); 11.1 ± 0.4 fold and ~11 fold at K2P2.1 (TREK-1) [2] (Xenopus oocytes, normalized to basal activity); 5.1 ± 0.6 fold at K2P2.1 (TREK-1) W275S. The “Emax (fold)” value was 14.7 ± 1.12 fold and 14.7 ± 1.1 fold and 14.7 ± 1.1 ^d fold at K2P4.1 (TRAAK) (at 100 μM compound); 0.9 ± 0.1 fold and 0.9 ± 0.1 ^d fold on K2P18.1 (TRESK); 1.1 ± 0.0 fold and 1.1 ± 0.1 ^d fold on K2P3.1 (TASK-1); 11.4 ± 1.1 fold at K2P2.1 (TREK-1) [4] (HEK293 cells); 2.0 ± 0.1 fold at K2P5.1 (TASK-2). Moreover, the “response to activation (in words)” value at K2P2.1 (TREK-1) G137I is given as “completely resistant”. For the same molecule, the “H (cooperativity coefficient from the Hill equation)” value at K2P10.1 (TREK-2) was found to be 1.6 ± 0.6; at K2P2.1 (TREK-1) [2] (Xenopus oocytes), 3.6 ± 0.4; on K2P2.1 (TREK-1)-3G it was 2.2 ± 0.4; on K2P2.1 (TREK-1) W275S it was 1.6 ± 0.7; on K2P4.1 (TRAAK), 1.8 ± 0.4; at K2P2.1 (TREK-1) [4] (HEK293 cells), 2.3 ± 0.7. Also, the “improved potency (fold)” value at K2P2.1 (TREK-1) [2] (EC50 compared to ML67-18) turned out to be 5 fold. The molecule further displayed an EC50 at K2P2.1 (TREK-1)-3G of 49.4 ± 1.1 µM. On Kv7.2 (KCNQ2), the “effect on Kv7.2 (KCNQ2) (in words)” value is on record as “no effect”. The t1/2act at K2P2.1 (TREK-1) [3] (inside-out patch) amounted to 10.8 ± 1.3 s; at K2P2.1 (TREK-1) [3] (outside-out patch) it was 4.6 ± 0.9 s. The t1/2wash at K2P2.1 (TREK-1) [3] (inside-out patch) was 22.0 ± 5.1 s; at K2P2.1 (TREK-1) [3] (outside-out patch), 3.1 ± 0.7 s. For the same molecule, at K2P2.1 (TREK-1) [4] (setting [5]), the “half-maximal activation time (t1/2act)” value is 4.1 ± 0.5 s. The “time of return to baseline following washout (t1/2wash)” value on K2P2.1 (TREK-1) [4] (setting [5]) amounted to 3.9 ± 0.5 s.
